Data set [1] deals with Trichomonas vaginalis. As to the kind of experiment: Antimicrobial activity against Trichomonas vaginalis infected in po dosed mouse relative to metronidazole. It counts as functional. Summed up: (§1)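 Mice infected subcutaneously, then dosed orally. Vehicle depended on compound: suspension in aqueous 0.75% sodium carboxymethylcellulose, DMF-H₂O, DMF-phosphate buffer pH 7.38, or water. ED₅₀ determined, with metronidazole run in parallel. The relative value is ED₅₀ (test) / ED₅₀ (metronidazole).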

Data set [2] has as its system Mycoplasmoides gallisepticum. As to the kind of experiment: Antimicrobial activity against Mycoplasma gallisepticum S6 Weybridge by broth dilution method. It counts as functional. On the technique in general: Dilution methods test growth across graded concentrations, often in twofold steps.
The nature of data set [3]: Therapeutic index, ratio of LD50 for po dosed mouse to ED50 for Trichomonas vaginalis infected in po dosed mouse. As to conditions: in vivo, read-out: Ratio LD50/ED50. Type of data set: organism-based. Summed up:
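Ratio of two mouse values, both dosed orally. The LD50 comes from acute toxicity, with compounds suspended in aqueous 0.5% Methocel 90-HG. The ED50 comes from subcutaneous T. vaginalis infection treated orally. The ED50 vehicle varied by compound: suspension in aqueous 0.75% sodium carboxymethylcellulose, DMF-H2O, DMF-phosphate buffer pH 7.38, or H2O.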

A short description of data set [4]: Acute toxicity in po dosed mouse. Type of data set: organism-based. The conditions noted are these: in vivo. Summed up: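 Acute toxicity in mice by the oral route. Compounds were given as suspensions in aqueous 0.5% Methocel 90-HG.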
For another data set, the system named is Streptococcus pyogenes. As to the kind of experiment: Antimicrobial activity against Streptococcus pyogenes C 203 by microtitre method. It counts as functional.
Data set [5] has as its system Trichomonas vaginalis. As to the kind of experiment: Antimicrobial activity against Trichomonas vaginalis by broth dilution method. Type of data set: functional.
A further data set deals with Clostridium perfringens. Briefly: Antimicrobial activity against Clostridium perfringens ISS 30543 by broth dilution method. Type of data set: functional.
In another data set the test system is Staphylococcus aureus. Briefly: Antimicrobial activity against Staphylococcus aureus Tour by microtitre method. It counts as functional.
In data set [6] the test system is Trichomonas vaginalis. As to the kind of experiment: Antimicrobial activity against Trichomonas vaginalis infected in po dosed mouse. Type of data set: functional. The procedure, abridged:
as §1

For data set [7], the system named is Mus musculus. Briefly: Toxicity in CF1 mouse assessed as cyanosis at 60 to 600 mg/kg, po by Irwin test. As to conditions: in vivo. On the set-up: dose 60-600 mg/kg, route oral. Type of data set: organism-based. Summed up: (§2)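 Irwin observational method in male CF1 mice (19–22 g). Oral dosing of a suspension in 0.5% Methocel 90-HG at 10 mL/kg, up to 600 mg/kg; controls received saline. Directly observable behavioural and autonomic changes were scored, with the threshold dose for onset recorded.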

Data set [8] concerns Mus musculus. Briefly: Inhibition of strychine sulfate/pentetrazole-induced death in CF1 mouse at 250 to 500 mg/kg, po administered 60 mins prior to strychine sulfate/pentetrazole challenge. Type of data set: functional, organism-based.
For data set [9], the system named is Mus musculus. Briefly: Toxicity in CF1 mouse assessed as reduction in body tone at 60 to 600 mg/kg, po by Irwin test. Type of data set: organism-based. On the set-up: dose 60-600 mg/kg, route oral. The conditions noted are these: in vivo. Summed up:
as §2

Data set [10] has as its system Mus musculus. As to the kind of experiment: Toxicity in CF1 mouse assessed as reduction in respiratory rate at 60 to 600 mg/kg, po by Irwin test. Type of data set: organism-based. More on the design: dose 60-600 mg/kg, route oral. The conditions noted are these: in vivo. The procedure, abridged:
as §2

For data set [11], the system named is Mus musculus. As to the kind of experiment: Toxicity in CF1 mouse assessed as change in sleeping time at 500 mg/kg, po administered 30 mins prior to hexobarbital sodium challenge relative to vehicle-treated control. More on the design: dose 500 mg/kg, route oral. The conditions noted are these: in vivo, 0.5 h. It counts as organism-based. Summed up: (§3)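 Male CF1 mice (19–22 g), groups of 30, given oral doses as a 0.5% Methocel 90-HG suspension at 10 mL/kg; saline controls (90 animals). Hexobarbital sodium 75 mg/kg ip given 30 min later, at 25–26 °C. Sleeping time given as mean ± SE and as % change vs controls; Dunnett's t test.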

Data set [12] has as its system Mus musculus. Briefly: Toxicity in CF1 mouse assessed as reduction in heart rate at 60 to 600 mg/kg, po by Irwin test. As to conditions: in vivo. It counts as organism-based. More on the design: dose 60-600 mg/kg, route oral. Summed up:
as §2

Data set [13] concerns Mus musculus. As to the kind of experiment: Toxicity in CF1 mouse assessed as reduction in spontaneous activity at 60 to 600 mg/kg, po by Irwin test. As to conditions: in vivo. On the set-up: dose 60-600 mg/kg, route oral. It counts as organism-based. Summed up:
as §2

The subject of data set [14] is Mus musculus. As to the kind of experiment: Toxicity in CF1 mouse assessed as change in sleeping time at 250 mg/kg, po administered 30 mins prior to hexobarbital sodium challenge relative to vehicle-treated control. Type of data set: organism-based. On the set-up: dose 250 mg/kg, route oral. The conditions noted are these: in vivo, 0.5 h. The procedure, abridged:
as §3

Data set [15] concerns Mus musculus. As to the kind of experiment: Toxicity in CF1 mouse assessed as reduction in opening of eyelid at 60 to 600 mg/kg, po by Irwin test. Type of data set: organism-based. On the set-up: dose 60-600 mg/kg, route oral. The conditions noted are these: in vivo. Summed up: as §2
Data set [16] concerns Mus musculus. As to the kind of experiment: Toxicity in CF1 mouse assessed as reduction in curiosity at 60 to 600 mg/kg, po by Irwin test. It counts as organism-based. The conditions noted are these: in vivo. On the set-up: dose 60-600 mg/kg, route oral. Summed up:
as §2

Data set [17] deals with Mus musculus. As to the kind of experiment: Toxicity in CF1 mouse assessed as ataxia at 60 to 600 mg/kg, po by Irwin test. Type of data set: organism-based. On the set-up: dose 60-600 mg/kg, route oral. As to conditions: in vivo. Summed up: as §2
The test system of data set [18] is Rattus norvegicus. Briefly: Inhibition of carrageenan-induced edema in rat. Type of data set: functional, organism-based.
For data set [19], the system named is Rattus norvegicus. As to the kind of experiment: Effect on pressor response in conscious normotensive rat up to 50 mg/kg. It counts as functional, organism-based. On the set-up: dose 50 mg/kg.
Data set [20] is described as follows: Solubility of the compound in water. The conditions noted are these: buffer. Type of data set: physicochemical.

Converted amounts (≈) assume the structure as drawn. The source made the active and inactive calls.

`CCS(=O)(=O)CCn1c([N+](=O)[O-])cnc1C` [TINIDAZOLE]: in the data set on Trichomonas vaginalis [1], the “Ratio ED50” value came to 0.43. Further, the MIC (as a rule, the lowest concentration found to suppress growth) in [2] is above 300 µg/mL; with Streptococcus pyogenes, above 300 µg/mL; against Trichomonas vaginalis [5], 3.1 µg/mL (≈ 12.5 µM); in the data set on Clostridium perfringens it was 0.3 µg/mL (≈ 1.21 µM); in the data set on Staphylococcus aureus it was 300 µg/mL (≈ 1210 µM). Moreover, the selectivity ratio in data set [3] came to 1280. Further, the LD50 – broadly, the dose at which mortality reaches 50% – in data set [4] is 3200 mg/kg. Besides, in the data set with Trichomonas vaginalis [6], the ED50 (as a rule, the midpoint of the dose-response relation) was found to be 2.5 mg/kg.
For the compound `Cn1c(C(C)(C)OC(=O)c2ccccc2)cnc1[N+](=O)[O-]`, in the data set with Trichomonas vaginalis [1], the “Ratio ED50” value worked out at 1.62. Further, the minimum inhibitory concentration (MIC) in data set [2] is 50 µg/mL (≈ 173 µM); with Streptococcus pyogenes it was 100 µg/mL (≈ 346 µM); in the data set with Trichomonas vaginalis [5], above 100 µg/mL; with Clostridium perfringens, 3.1 µg/mL (≈ 10.7 µM); with Staphylococcus aureus, 100 µg/mL (≈ 346 µM). This compound came in with a 50% effective dose (ED50) in the data set with Trichomonas vaginalis [6] of 16.2 mg/kg.
As to `Cn1c(C(C)(C)OC(N)=O)cnc1[N+](=O)[O-]`, the “Ratio ED50” value with Trichomonas vaginalis [1] is given as 0.4. For the same compound, the MIC in data set [2] was above 100 µg/mL; with Streptococcus pyogenes it was 100 µg/mL (≈ 438 µM); with Trichomonas vaginalis [5], 10 µg/mL (≈ 43.8 µM); against Clostridium perfringens, 10 µg/mL (≈ 43.8 µM); against Staphylococcus aureus, above 100 µg/mL. For the same compound, the selectivity ratio in [3] is 156. Moreover, the LD50 in [4] amounted to 900 mg/kg. The compound also came in with an ED50 in the data set with Trichomonas vaginalis [6] of 5.74 mg/kg.
In the case of `O=[N+]([O-])c1cncn1CCN1CCOCC1` [NIMORAZOLE], the “Ratio ED50” value in the data set with Trichomonas vaginalis [1] is on record as 4.66. Further, the MIC in data set [2] was above 300 µg/mL; in the data set with Streptococcus pyogenes, above 300 µg/mL; against Trichomonas vaginalis [5], 12.5 µg/mL (≈ 55.3 µM); against Clostridium perfringens, 0.6 µg/mL (≈ 2.65 µM); in the data set with Staphylococcus aureus it was above 300 µg/mL. In data set [3], the selectivity ratio was 40. This compound displayed an LD50 in data set [4] of 1530 mg/kg. In addition, in the data set with Trichomonas vaginalis [6], the 50% effect level (ED50) was put at a dose of 37.9 mg/kg.
Turning to `Cn1c(C(C)(C)OC(=O)Oc2ccccc2)cnc1[N+](=O)[O-]`, the Activity entry in the data set with Mus musculus [7] was “Toxic”; in the data set on Mus musculus [9] it was “Toxic”; with Mus musculus [10], “Toxic”; in the data set with Mus musculus [11], 18.1%; with Mus musculus [12], “Toxic”; in the data set on Mus musculus [13], “Toxic”. For the same compound, the Activity in the data set on Mus musculus [14] was 15.5%; in the data set with Mus musculus [15], “Toxic”; in the data set with Mus musculus [16] it was “Toxic”; in the data set on Mus musculus [17] it was “Toxic”. In addition, the inhibition entry with Mus musculus [8] is “Active”. For the same compound, the “Ratio ED50” value in the data set on Trichomonas vaginalis [1] is reported as 0.28. In addition, the MIC was above 100 µg/mL in data set [2]; 100 µg/mL (≈ 328 µM) against Streptococcus pyogenes; 2 µg/mL (≈ 6.55 µM) in the data set with Trichomonas vaginalis [5]; 10 µg/mL (≈ 32.8 µM) against Clostridium perfringens; 100 µg/mL (≈ 328 µM) with Staphylococcus aureus. Besides, in [3], the selectivity ratio turned out to be 1970. The inhibition result in the data set with Rattus norvegicus [18] was “inactive”. In the data set with Rattus norvegicus [19], the result was inactive.
On to `CS(=O)(=O)[O-].Cn1c(C(C)(C)[n+]2ccccc2)cnc1[N+](=O)[O-]`, for which the “Ratio ED50” value in the data set on Trichomonas vaginalis [1] is above 4. Further, the MIC (in data set [2]; against Streptococcus pyogenes; in the data set with Trichomonas vaginalis [5]; against Clostridium perfringens; against Staphylococcus aureus) was above 100 µg/mL in each case. In addition, the solubility result in [20] is listed as “soluble”. The compound also showed an ED50 in the data set on Trichomonas vaginalis [6] above 40 mg/kg.

For the origin of these results see ChEMBL document CHEMBL3271964, “Synthesis and biological activity of new 2-nitroimidazole derivatives” (J Med Chem, 1978).
